Laboratory results taken from the RNAGym collection of RNA variant scans (doi:10.1038/s41586-018-0170-7).

B1: tRNA (parent)
chain: GUUCCGUUGGCGUAAUGGUAACGCGUCUCCCUCCUAAGGAGAAGACUGCGGGUUCGAGUCCCGUACGGAACG

Variants of: B1
Experiment: yeast fitness, log relative to wild type (ln ratio); higher = fitter; tRNA-Arg(CCU), competitive growth, 37 C, 1 M NaCl
Procedure, shortened: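 Fitness is the natural log of a genotype's generation count divided by that of the wild type. A combinatorial library of tRNA-Arg(CCU) variants sat on a HIS3 centromeric plasmid in BY4742 lacking the chromosomal gene, from two independent transformations. Pools grew 4 generations in SC-HIS at 30 °C, then ~6.5 generations (~26.5 h) in SC-HIS 1M NaCl at 37 °C, with three outputs per input. Generations came from OD-scaled log2 output/input frequency, inverse-variance weighted across replicates, with variants counted by 125 bp paired-end Illumina sequencing.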

| Variant | yeast fitness (ln) |
| --- | --- |
| GCUCCUUUGGCGUAAUGGUAACGCGUCUCCCUCCUAAGGAGAAGAUUGCGGGUUCGAGUCCCGUAUGGGUUG [U2C G6U C46U C66U A69G A70U C71U] | -0.282 |
| AUUCCAUUGGCGUAAUGGUAACGCGUUUCCCUCCUAAGGAGACGAUUGCGGGUUCGAGUCCCGUAAGGAUCG [G1A G6A C27U A43C C46U C66A A70U] | -0.192 |
| AUUCCUUUGGCGUAAUGGUAACGCGUUUCCCUCCUAAGGAGAAGAUUGCGGGUUCGAGUCCCGUAAGGGUUG [G1A G6U C27U C46U C66A A69G A70U C71U] | -0.37 |
| GGUCCAUUGGCGUAAUGGUAACGCGUCUCCCUCCUAAGGAGAAGACUGCGGGUUCGAGUCCCGUAUGGAACG [U2G G6A C66U] | -0.0956 |
| GGUCCUUUGGCGUAAUGGUAACGCGUCUCCCUCCUAAGGAGAAGAUUGCGGGUUCGAGUCCCGUAAGGGAUG [U2G G6U C46U C66A A69G C71U] | -0.185 |
| GGUCCAUUGGCGUAAUGGUAACGCGUUUCCCUCCUAAGGAGACGACUGCGGGUUCGAGUCCCGUAUGGGGUG [U2G G6A C27U A43C C66U A69G A70G C71U] | -0.386 |
| GGUCCAUUGGCGUAAUGGUAACGCGUCUCCCUCCUAAGGAGAAGAUUGCGGGUUCGAGUCCCGUAAGGAUUG [U2G G6A C46U C66A A70U C71U] | -0.106 |
| GGUCCAUUGGCGUAAUGGUAACGCGUUUCCCUCCUAAGGAGAAGACUGCGGGUUCGAGUCCCGUACGGAACG [U2G G6A C27U] | -0.0425 |
| GGUCCAUUGGCGUAAUGGUAACGCGUUUCCCUCCUAAGGAGAAGACUGCGGGUUCGAGUCCCGUACGGAGUG [U2G G6A C27U A70G C71U] | -0.216 |
| GUUCCUUUGGCGUAAUGGUAACGCGUCUCCCUCCUAAGGAGAAGAUUGCGGGUUCGAGUCCCGUAAGGGGUG [G6U C46U C66A A69G A70G C71U] | -0.414 |
| GGUCCAUUGGCGUAAUGGUAACGCGUUUCCCUCCUAAGGAGAAGAUUGCGGGUUCGAGUCCCGUAAGGGGCG [U2G G6A C27U C46U C66A A69G A70G] | -0.134 |
| GGUCCAUUGGCGUAAUGGUAACGCGUCUCCCUCCUAAGGAGAAGACUGCGGGUUCGAGUCCCGUACGGAGUG [U2G G6A A70G C71U] | -0.142 |
| GUUCCGUUGGCGUAAUGGUAACGCGUCUCCCUCCUAAGGAGAAGACUGCGGGUUCGAGUCCCGUAAGGGACG [C66A A69G] | -0.0295 |
| AGUCCAUUGGCGUAAUGGUAACGCGUCUCCCUCCUAAGGAGACGAUUGCGGGUUCGAGUCCCGUAUGGAUUG [G1A U2G G6A A43C C46U C66U A70U C71U] | -0.086 |
| AGUCCGUUGGCGUAAUGGUAACGCGUUUCCCUCCUAAGGAGAAGACUGCGGGUUCGAGUCCCGUACGGAGCG [G1A U2G C27U A70G] | -0.142 |
| AUUCCGUUGGCGUAAUGGUAACGCGUCUCCCUCCUAAGGAGAAGACUGCGGGUUCGAGUCCCGUAAGGAAUG [G1A C66A C71U] | -0.113 |
| GGUCCUUUGGCGUAAUGGUAACGCGUUUCCCUCCUAAGGAGAAGACUGCGGGUUCGAGUCCCGUACGGGAUG [U2G G6U C27U A69G C71U] | -0.286 |
| ACUCCAUUGGCGUAAUGGUAACGCGUUUCCCUCCUAAGGAGACGACUGCGGGUUCGAGUCCCGUAUGGAGCG [G1A U2C G6A C27U A43C C66U A70G] | -0.3 |
| GUUCCUUUGGCGUAAUGGUAACGCGUCUCCCUCCUAAGGAGAAGACUGCGGGUUCGAGUCCCGUAAGGGAUG [G6U C66A A69G C71U] | -0.0488 |

| Variant | yeast fitness (ln) |
| --- | --- |
| AGUCCGUUGGCGUAAUGGUAACGCGUCUCCCUCCUAAGGAGAAGACUGCGGGUUCGAGUCCCGUACGGAGCG [G1A U2G A70G] | -0.0928 |
| GUUCCGUUGGCGUAAUGGUAACGCGUUUCCCUCCUAAGGAGACGACUGCGGGUUCGAGUCCCGUACGGGGCG [C27U A43C A69G A70G] | -0.235 |
| GGUCCUUUGGCGUAAUGGUAACGCGUUUCCCUCCUAAGGAGAAGACUGCGGGUUCGAGUCCCGUACGGAUCG [U2G G6U C27U A70U] | -0.397 |
| AGUCCGUUGGCGUAAUGGUAACGCGUCUCCCUCCUAAGGAGACGACUGCGGGUUCGAGUCCCGUACGGAUCG [G1A U2G A43C A70U] | -0.33 |
| GGUCCGUUGGCGUAAUGGUAACGCGUUUCCCUCCUAAGGAGAAGAUUGCGGGUUCGAGUCCCGUACGGGAUG [U2G C27U C46U A69G C71U] | -0.112 |
| GUUCCUUUGGCGUAAUGGUAACGCGUUUCCCUCCUAAGGAGAAGAUUGCGGGUUCGAGUCCCGUAAGGAUCG [G6U C27U C46U C66A A70U] | -0.084 |
| AGUCCUUUGGCGUAAUGGUAACGCGUUUCCCUCCUAAGGAGAAGAUUGCGGGUUCGAGUCCCGUACGGGGUG [G1A U2G G6U C27U C46U A69G A70G C71U] | -0.35 |
| AUUCCGUUGGCGUAAUGGUAACGCGUCUCCCUCCUAAGGAGACGAUUGCGGGUUCGAGUCCCGUAUGGAAUG [G1A A43C C46U C66U C71U] | -0.247 |
| GUUCCAUUGGCGUAAUGGUAACGCGUCUCCCUCCUAAGGAGACGACUGCGGGUUCGAGUCCCGUAUGGAGCG [G6A A43C C66U A70G] | -0.128 |
| AGUCCUUUGGCGUAAUGGUAACGCGUCUCCCUCCUAAGGAGACGACUGCGGGUUCGAGUCCCGUAUGGGGCG [G1A U2G G6U A43C C66U A69G A70G] | -0.371 |
| ACUCCUUUGGCGUAAUGGUAACGCGUCUCCCUCCUAAGGAGAAGAUUGCGGGUUCGAGUCCCGUAAGGAGCG [G1A U2C G6U C46U C66A A70G] | -0.0166 |
| AGUCCUUUGGCGUAAUGGUAACGCGUUUCCCUCCUAAGGAGAAGACUGCGGGUUCGAGUCCCGUAUGGGGCG [G1A U2G G6U C27U C66U A69G A70G] | -0.333 |
| AUUCCAUUGGCGUAAUGGUAACGCGUUUCCCUCCUAAGGAGACGACUGCGGGUUCGAGUCCCGUAUGGAGCG [G1A G6A C27U A43C C66U A70G] | -0.431 |
| AGUCCAUUGGCGUAAUGGUAACGCGUCUCCCUCCUAAGGAGACGACUGCGGGUUCGAGUCCCGUAUGGGUUG [G1A U2G G6A A43C C66U A69G A70U C71U] | -0.396 |
| AUUCCUUUGGCGUAAUGGUAACGCGUCUCCCUCCUAAGGAGAAGAUUGCGGGUUCGAGUCCCGUACGGGAUG [G1A G6U C46U A69G C71U] | -0.297 |
| AUUCCGUUGGCGUAAUGGUAACGCGUUUCCCUCCUAAGGAGACGAUUGCGGGUUCGAGUCCCGUACGGAGUG [G1A C27U A43C C46U A70G C71U] | -0.153 |
| GGUCCAUUGGCGUAAUGGUAACGCGUUUCCCUCCUAAGGAGACGACUGCGGGUUCGAGUCCCGUACGGGGUG [U2G G6A C27U A43C A69G A70G C71U] | -0.176 |
| AGUCCAUUGGCGUAAUGGUAACGCGUUUCCCUCCUAAGGAGACGAUUGCGGGUUCGAGUCCCGUAUGGGGCG [G1A U2G G6A C27U A43C C46U C66U A69G A70G] | -0.34 |
